Laboratory results taken from ChEMBL document CHEMBL4371064, “Erythrofordins D and E, two new cassaine-type diterpenes from Erythrophleum suaveolens” (2019).

What was measured:
Assay type in all cases: functional
HOP-62 = assay: Growth inhibition of human HOP62 cells incubated for 48 hrs by sulforhodamine B assay; details: HOP-62, 48 h
Outline: (§1)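 Run in the NCI-60 human tumour cell line panel with dose-response testing. GI50 was determined for each cell line from its dose-response data.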

SK-MEL-28 = assay: Growth inhibition of human SK-MEL-28 cells incubated for 48 hrs by sulforhodamine B assay; details: SK-MEL-28, 48 h; outline: as §1
KM12 = assay: Growth inhibition of human KM12 cells incubated for 48 hrs by sulforhodamine B assay; details: KM12, 48 h; outline: as §1
OVCAR-5 = assay: Growth inhibition of human OVCAR5 cells incubated for 48 hrs by sulforhodamine B assay; details: OVCAR-5, 48 h; outline: as §1
ACHN = assay: Growth inhibition of human ACHN cells incubated for 48 hrs by sulforhodamine B assay; outline: as §1
HOP-92 = assay: Growth inhibition of human HOP92 cells incubated for 48 hrs by sulforhodamine B assay; details: HOP-92, 48 h; outline: as §1
SK-MEL-5 = assay: Growth inhibition of human SK-MEL-5 cells incubated for 48 hrs by sulforhodamine B assay; details: SK-MEL-5, 48 h; outline: as §1
IGROV-1 = assay: Growth inhibition of human IGROV1 cells incubated for 48 hrs by sulforhodamine B assay; details: IGROV-1, 48 h; outline: as §1
786-0 = assay: Growth inhibition of human 786-0 cells incubated for 48 hrs by sulforhodamine B assay; details: 786-0, 48 h; outline: as §1
TK-10 = assay: Growth inhibition of human TK10 cells incubated for 48 hrs by sulforhodamine B assay; details: TK-10, 48 h
Outline: (§2)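 Tested in the NCI 60-human-tumour-cell-line screen using the five-dose format. GI₅₀ was derived from each cell line's dose-response. TGI and LC₅₀ were derived from the same dose-response data.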

SNB-75 = assay: Growth inhibition of human SNB75 cells incubated for 48 hrs by sulforhodamine B assay; details: SNB-75, 48 h; outline: as §1
NCI-H23 = assay: Growth inhibition of human NCI-H23 cells incubated for 48 hrs by sulforhodamine B assay; details: NCI-H23, 48 h; outline: as §1
PC-3 = assay: Growth inhibition of human PC3 cells incubated for 48 hrs by sulforhodamine B assay; details: PC-3, 48 h; outline: as §1
LOX IMVI = assay: Growth inhibition of human LOXIMVI cells incubated for 48 hrs by sulforhodamine B assay; outline: as §1
UO-31 = assay: Growth inhibition of human UO31 cells incubated for 48 hrs by sulforhodamine B assay; details: UO-31, 48 h; outline: as §2
UACC-62 = assay: Growth inhibition of human UACC62 cells incubated for 48 hrs by sulforhodamine B assay; details: UACC-62, 48 h; outline: as §2
MDA-MB-435 = assay: Growth inhibition of human MDA-MB-435 cells incubated for 48 hrs by sulforhodamine B assay; details: MDA-MB-435, 48 h; outline: as §1
DU-145 = assay: Growth inhibition of human DU145 cells incubated for 48 hrs by sulforhodamine B assay; details: DU-145, 48 h; outline: as §1
CCRF-CEM = assay: Growth inhibition of human CCRF-CEM cells incubated for 48 hrs by sulforhodamine B assay; outline: as §1
CAKI-1 = assay: Growth inhibition of human Caki1 cells incubated for 48 hrs by sulforhodamine B assay; details: CAKI-1, 48 h; outline: as §1
NCI/ADR-RES = assay: Growth inhibition of human NCI/ADR-RES cells incubated for 48 hrs by sulforhodamine B assay; outline: as §1
SNB-19 = assay: Growth inhibition of human SNB19 cells incubated for 48 hrs by sulforhodamine B assay; details: SNB-19, 48 h; outline: as §1
HCT-15 = assay: Growth inhibition of human HCT15 cells incubated for 48 hrs by sulforhodamine B assay; details: HCT-15, 48 h; outline: as §1
OVCAR-3 = assay: Growth inhibition of human OVCAR3 cells incubated for 48 hrs by sulforhodamine B assay; details: OVCAR-3, 48 h; outline: as §1
MOLT-4 = assay: Growth inhibition of human MOLT4 cells incubated for 48 hrs by sulforhodamine B assay; details: MOLT-4, 48 h; outline: as §1
NCI-H460 = assay: Growth inhibition of human NCI-H460 cells incubated for 48 hrs by sulforhodamine B assay; details: NCI-H460, 48 h; outline: as §1
BT-549 = assay: Growth inhibition of human BT549 cells incubated for 48 hrs by sulforhodamine B assay; details: BT-549, 48 h; outline: as §1
MDA-MB-468 = assay: Growth inhibition of human MDA-MB-468 cells incubated for 48 hrs by sulforhodamine B assay; details: MDA-MB-468, 48 h; outline: as §1
Hs-578T = assay: Growth inhibition of human Hs578T cells incubated for 48 hrs by sulforhodamine B assay; outline: as §1
[1] = read-out: pLC50 (the source's name) (converted)

## COC(=O)/C=C1\CC[C@H]2[C@@H](CC(=O)[C@H]3C(C)(C)C(=O)CC[C@]23C)[C@H]1C
HOP-62
  GI50: 550 nM
HOP-62; [1]
  CC50: 2630 nM
HOP-62; read-out: pTGI (converted)
  TGI: 1200 nM
SK-MEL-28
  GI50: 1170 nM
  LC50: > 34700 nM
SK-MEL-28; read-out: pTGI (converted)
  TGI: 5010 nM
KM12
  GI50: 1230 nM
  LC50 (concentration killing 50% of cells): 24000 nM
KM12; read-out: pTGI
  TGI: 5250 nM
OVCAR-5
  GI50: 776 nM
  LC50: 21400 nM
OVCAR-5; read-out: pTGI (converted)
  TGI: 2340 nM
ACHN
  GI50: 162 nM
  LC50: 1860 nM
ACHN; read-out: pTGI (converted)
  TGI: 617 nM
HOP-92
  GI50: 1000 nM
  LC50: > 34700 nM
HOP-92; read-out: pTGI (converted)
  TGI: 3470 nM
SK-MEL-5
  GI50: 708 nM
  LC50: 3160 nM
SK-MEL-5; read-out: pTGI (converted)
  TGI: 1480 nM
IGROV-1
  GI50: 1290 nM
  LC50: > 34700 nM
IGROV-1; read-out: pTGI (converted)
  TGI: 7590 nM
786-0
  GI50: 676 nM
  LC50: 3160 nM
786-0; read-out: pTGI (converted)
  TGI: 1450 nM
TK-10
  GI50: 794 nM
  LC50 (lethal concentration killing 50% of cells): 14800 nM
TK-10; read-out: pTGI (converted)
  TGI: 2400 nM
SNB-75
  GI50: 550 nM
  LC50 (concentration killing 50% of cells): 2630 nM
SNB-75; read-out: pTGI (converted)
  TGI: 1200 nM
NCI-H23
  GI50: 661 nM
  LC50: > 34700 nM
NCI-H23; read-out: pTGI (converted)
  TGI: 1780 nM
PC-3
  GI50: 933 nM
PC-3; [1]
  CC50: > 34700 nM
PC-3; read-out: pTGI (converted)
  TGI: 2750 nM
LOX IMVI
  GI50: 692 nM
  LC50: 5250 nM
LOX IMVI; read-out: pTGI (converted)
  TGI: 1660 nM
UO-31
  GI50: 550 nM
  LC50: 2240 nM
UO-31; read-out: pTGI (converted)
  TGI: 1100 nM
UACC-62
  GI50: 832 nM
  LC50: 11500 nM
UACC-62; read-out: pTGI (converted)
  TGI: 2290 nM
MDA-MB-435
  GI50: 1070 nM
  LC50: 20400 nM
MDA-MB-435; read-out: pTGI (converted)
  TGI: 3800 nM
DU-145
  GI50: 575 nM
  LC50 (concentration killing 50% of cells): 1950 nM
DU-145; read-out: pTGI (converted)
  TGI: 1050 nM
CCRF-CEM
  GI50: 708 nM
  LC50: > 34700 nM
CCRF-CEM; read-out: pTGI (converted)
  TGI: 2290 nM
CAKI-1
  GI50: 661 nM
  LC50: 2950 nM
CAKI-1; read-out: pTGI (converted)
  TGI: 1380 nM
NCI/ADR-RES
  GI50: 741 nM
NCI/ADR-RES; [1]
  CC50: > 34700 nM
NCI/ADR-RES; read-out: pTGI (converted)
  TGI: 1910 nM
SNB-19
  GI50: 1200 nM
  LC50: 12900 nM
SNB-19; read-out: pTGI (converted)
  TGI: 4470 nM
HCT-15
  GI50: 692 nM
  LC50: 3310 nM
HCT-15; read-out: pTGI (converted)
  TGI: 1510 nM
OVCAR-3
  GI50: 661 nM
  LC50: 2510 nM
OVCAR-3; read-out: pTGI (converted)
  TGI: 1290 nM
MOLT-4
  GI50: 195 nM
  LC50: > 34700 nM
MOLT-4; read-out: pTGI (converted)
  TGI: 1150 nM
NCI-H460
  GI50: 170 nM
  LC50: 2140 nM
NCI-H460; read-out: pTGI (converted)
  TGI: 661 nM
BT-549
  GI50: 676 nM
  LC50: 5130 nM
BT-549; read-out: pTGI (converted)
  TGI: 1660 nM
MDA-MB-468
  GI50: 1700 nM
MDA-MB-468; [1]
  CC50: > 34700 nM
MDA-MB-468; read-out: pTGI (converted)
  TGI: 12300 nM
Hs-578T
  GI50: 417 nM
  LC50: > 34700 nM
Hs-578T; read-out: pTGI (converted)
  TGI: 1660 nM
